Consider 167 variants from the RNAGym collection of RNA variant scans (doi:10.1126/science.aae0568).

B1: tRNA (parent)
chain: GUUCCGUUGGCGUAAUGGUAACGCGUCUCCCUCCUAAGGAGAAGACUGCGGGUUCGAGUCCCGUACGGAACG

This sample holds only a part of the variants without activity.

Variants of B1 are the subject of this series. As to the kind of experiment: yeast fitness relative to wild type (ratio to wild type); higher = fitter; tRNA-Arg(CCU), competitive growth, 37 C, YPD. The procedure, abridged: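 A pool of Saccharomyces cerevisiae strains, each with a tRNA-Arg(CCU) gene variant at the native genomic locus, was competed in YPD at 37°C for 24 hours across six parallel replicates. The variants had been chemically synthesised at a 3% per-site mutation rate over 69 sites, and gene amplicons before and after competition were read by 100-nucleotide paired-end sequencing. Darwinian fitness relative to wild type rested on changes in genotype frequencies. Genotypes required ≥ 100 starting reads, and estimates < 0.5 were set to 0.5.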
As for G25A C27G G41C, the yeast fitness was found to be 0.671.

As to G25A C30A G38A A43G C46U A57U, the yeast fitness stood at 0.614.

C24U C55G C66A: the yeast fitness is no more than 0.5.

Turning to C24U U47C, the yeast fitness is 0.997.

Take G25A G41A C46A A69C: the yeast fitness turned out to be 0.935.

In the case of G25A G67C, the yeast fitness amounted to 0.992.

Take C24U G39A A70C: the yeast fitness was found to be 0.668.

Turning to G25A G52A A70U, the yeast fitness is 0.666.

As to G25A C33G A42G G50A, the yeast fitness amounted to 0.596.

With C24U U59G, the yeast fitness amounted to 0.712.

As to C24U U59C, the yeast fitness is 0.879.

C24U U47C C62U: the yeast fitness worked out at 0.803.

Turning to C24U G41A C61G, the yeast fitness is 0.587.

With G25A C27G C60A A70U, the yeast fitness is no more than 0.5.

For G25A C46U A57U, the yeast fitness amounted to 0.965.

In the case of C24U U53C C60G, the yeast fitness is no more than 0.5.

Consider G25A G44A, for which the yeast fitness stood at 0.841.

Regarding G25A C34G, the yeast fitness was determined as 0.726.

In the case of G25A C61U A69C, the yeast fitness came out at 0.637.

Take C24U G56C A57G: the yeast fitness was no more than 0.5.

On to C24U U35A A69U, for which the yeast fitness was determined as 0.513.

Regarding G25A C29U A69C, the yeast fitness came to 0.807.

In the case of G25A A37G, the yeast fitness came out at 0.699.

As for G25A A37C, the yeast fitness worked out at 0.757.

Take G25A A37U: the yeast fitness is 0.652.

As for C24U C60G C66G, the yeast fitness is no more than 0.5.

Regarding G25A A45G G48A G50C A69C, the yeast fitness was no more than 0.5.

Take G25A G41A A43U: the yeast fitness is no more than 0.5.

Turning to C24U C55A, the yeast fitness worked out at 0.655.

On to G25A A37C C62U, for which the yeast fitness turned out to be 0.924.

Consider G25A C49U A65G A70C, for which the yeast fitness is no more than 0.5.

With C24U C66U A69C, the yeast fitness is 0.568.

Take G25A C33U A45U C60G: the yeast fitness is no more than 0.5.

With G25A A45G, the yeast fitness was found to be 0.961.

In the case of G25A A45C, the yeast fitness turned out to be 0.957.

On to G25A U59C, for which the yeast fitness was 0.775.

Turning to G25A C62A A70U, the yeast fitness is 0.678.

For G25A G56A, the yeast fitness stood at 0.919.

As for C24U U59A C66U, the yeast fitness was 0.565.

C24U U26C C49U: the yeast fitness amounted to 0.692.

On to C24U U26G A43G A70U, for which the yeast fitness stood at 0.597.

For the variant G25A A40C A70U, the yeast fitness was determined as 0.625.

Turning to C24U G50A, the yeast fitness was determined as 0.844.

With C24U G52A, the yeast fitness was determined as 0.871.

On to G25A C27U A36U, for which the yeast fitness was determined as 0.53.

For the variant C24U U47C G48A C62G A69U, the yeast fitness is no more than 0.5.

For C24U C55G A70U, the yeast fitness worked out at 0.698.

In the case of C24U U32C, the yeast fitness worked out at 0.991.

Turning to C24U U32G, the yeast fitness was found to be 0.584.

Regarding C24U U32A, the yeast fitness was determined as 0.784.

As to G25A A40U A42C A45U U47C A65G, the yeast fitness worked out at 0.664.

In the case of C24U C60G A65U, the yeast fitness is no more than 0.5.

For C24U U35A A40G, the yeast fitness came to 0.576.

As for G25A A40C C66U A70C, the yeast fitness is no more than 0.5.

As for G25A G50A A69C, the yeast fitness turned out to be 0.676.

In the case of G25A G58C C66U, the yeast fitness is 0.778.

Consider G25A C60A C61G A65U, for which the yeast fitness was no more than 0.5.

For G25A C29U A57U C62A A69G, the yeast fitness was no more than 0.5.

For C24U U26C A65C, the yeast fitness is 0.695.

Regarding G25A G39A G52A, the yeast fitness is no more than 0.5.

G25A C27A: the yeast fitness worked out at 1.11.

As for G25A C27G, the yeast fitness worked out at 0.78.

Turning to C24U G39C C61U, the yeast fitness came out at 0.549.

For G25A C31G A70G, the yeast fitness was found to be 0.642.

For the variant G25A C27U U53C A70G, the yeast fitness is no more than 0.5.

On to C24U G58A C62U G63A, for which the yeast fitness is no more than 0.5.

Consider C24U U26G G41A A57U, for which the yeast fitness was 0.641.

Turning to C24U U32A C33G, the yeast fitness was no more than 0.5.

As to G25C A37G A40C C61G, the yeast fitness was no more than 0.5.

Turning to G25A C34G U54A A65U, the yeast fitness was no more than 0.5.

Consider G25A G44C C61G, for which the yeast fitness turned out to be 0.526.

Take G25A G48A A70C: the yeast fitness was 1.13.

For G25A C31U G38C A65C G68A A69U, the yeast fitness was no more than 0.5.

For the variant C24U C34U A57U C60U, the yeast fitness was no more than 0.5.

Consider G25A A45U A69U, for which the yeast fitness is 0.806.

In the case of C24U G44A U54C, the yeast fitness is 0.726.

For the variant G25A G41C C66U, the yeast fitness was found to be 0.755.

In the case of C24U U47C U59C, the yeast fitness was 0.684.

As for C24U U64A, the yeast fitness was determined as 0.822.

As to C24U U64C, the yeast fitness was 0.925.

Take C24U U64G: the yeast fitness came out at 0.691.

Turning to G25C, the yeast fitness was determined as 1.

For the variant G25A, the yeast fitness is 0.984.

On to C24U G48A U64A, for which the yeast fitness was no more than 0.5.

With G25A C29U A45U G58C, the yeast fitness is 0.772.

Consider G25A G50U, for which the yeast fitness worked out at 0.826.

For the variant G25A G50A, the yeast fitness is 0.997.

Take C24U C46A U64C: the yeast fitness came out at 0.973.

Take G25A C30U: the yeast fitness came out at 1.

As for G25A C55G, the yeast fitness worked out at 0.681.

Take G25A A36G: the yeast fitness came to 0.962.

In the case of G25A A43G C49U, the yeast fitness turned out to be 0.94.

In the case of G25A C29A A43C A57C, the yeast fitness is no more than 0.5.

As to G25A A43U G56A, the yeast fitness was 0.718.

Consider C24U G38C C62G, for which the yeast fitness turned out to be 0.623.

Regarding G25A C31U A42G C62U A69C, the yeast fitness was no more than 0.5.

With C24U C55G C61G, the yeast fitness was no more than 0.5.

Turning to G25A C30U C60G, the yeast fitness turned out to be 0.541.

For G25A C62U, the yeast fitness is 0.931.

On to G25A C62A, for which the yeast fitness is 0.843.

With G25A C62G, the yeast fitness is 0.855.

As for G25A C30U U54A, the yeast fitness was found to be 0.533.

In the case of G25A C66U, the yeast fitness turned out to be 0.902.

Consider G25A C66A, for which the yeast fitness is 0.631.

For the variant C24U C34U C46A G67A, the yeast fitness was no more than 0.5.

Regarding C24U U47A C66U, the yeast fitness was no more than 0.5.

On to G25A C46U C62G, for which the yeast fitness worked out at 0.739.

Consider C24U C66G G68C, for which the yeast fitness was no more than 0.5.

For the variant C24U U59A C62A, the yeast fitness is no more than 0.5.

For G25A C27G G67C, the yeast fitness is no more than 0.5.

For the variant C24U U26C G68A, the yeast fitness is 0.566.

Turning to G25A G48C C49G, the yeast fitness is no more than 0.5.

As for C24U C61U A70C, the yeast fitness amounted to 0.714.

On to G25A C31U C66U, for which the yeast fitness amounted to 0.761.

For the variant G25A A43C C66A, the yeast fitness was determined as 0.581.

As for C24U G44C C62U, the yeast fitness came out at 0.784.

With G25A C29U C49U A65C, the yeast fitness was no more than 0.5.

G25A G41A C46G G50A C62A: the yeast fitness was no more than 0.5.

G25A C46G: the yeast fitness amounted to 0.99.

For G25A C46U, the yeast fitness was 0.938.

G25A C27G C46G C61A: the yeast fitness was no more than 0.5.

G25A A37C G38C C60U C62U A69U: the yeast fitness is no more than 0.5.

As to C24U C61U U64C, the yeast fitness amounted to 0.697.

With G25A U26C C29G A45G, the yeast fitness was no more than 0.5.

Regarding C24U U26G C30U G39C, the yeast fitness was no more than 0.5.

Consider C24U G51A, for which the yeast fitness was 0.675.

For the variant C24U U26A, the yeast fitness came to 0.938.

For C24U U26C, the yeast fitness came to 0.986.

Turning to C24U U26G, the yeast fitness stood at 0.987.

As to C24U U35C C66U, the yeast fitness was no more than 0.5.

Regarding G25A G63C, the yeast fitness came to 0.737.

Take G25A G63A: the yeast fitness came to 0.949.

For the variant G25A U35G, the yeast fitness is 0.603.

In the case of G25A U35C, the yeast fitness was 0.942.

For the variant C24U G44C G58C, the yeast fitness came out at 0.995.

With C24U U47A C61A, the yeast fitness was no more than 0.5.

Consider G25A A45C U53C C55U G56C, for which the yeast fitness is no more than 0.5.

On to G25A C31U G38C, for which the yeast fitness came to 0.881.

Consider G25A C60G C61A G63A, for which the yeast fitness was no more than 0.5.

Take G25A U26A C31U G38A A42G A43U: the yeast fitness came out at 0.52.

Regarding G25A A43U, the yeast fitness is 0.842.

Take G25A A43C: the yeast fitness was found to be 0.975.

With G25A A43G, the yeast fitness came out at 0.949.

With G25A C30A C34A A69C, the yeast fitness was no more than 0.5.

On to G25A A36G A45C, for which the yeast fitness was found to be 0.929.

Take C24U C62G U64G: the yeast fitness is no more than 0.5.

On to C24U G41A, for which the yeast fitness was found to be 0.926.

Consider C24U U28G C33G C34U A36G A40G, for which the yeast fitness was found to be 0.596.

Turning to C24U G58A A65C, the yeast fitness was determined as 0.707.

Take C24U U32G A40U U64G: the yeast fitness is 0.593.

Regarding C24U G25A C30U G50A G68C, the yeast fitness was no more than 0.5.

As to G25A U32C G41A G56A, the yeast fitness stood at 0.553.

G25A C30G A57G: the yeast fitness turned out to be 0.582.

Turning to G25A C34U A36U C60U, the yeast fitness is no more than 0.5.

On to C24U G25A C30U G50A G56A, for which the yeast fitness is no more than 0.5.

For C24U G48C C62A, the yeast fitness stood at 0.579.

As to G25A U53A G63A, the yeast fitness turned out to be 0.523.

In the case of G25A C46A G52C, the yeast fitness stood at 0.615.

For the variant C24U U35C C55G A70U, the yeast fitness was found to be 0.569.

In the case of C24U C34U C49U C61U, the yeast fitness was no more than 0.5.

C24U G25C C46U G50C: the yeast fitness was no more than 0.5.

Regarding G25A A37U C61A, the yeast fitness is 0.616.

As to G25A A40U C49U C60A G63A, the yeast fitness was 0.507.

In the case of G25A A40G C55G, the yeast fitness is no more than 0.5.

G25C A36G G48A C60A: the yeast fitness is no more than 0.5.

For C24U G39C, the yeast fitness stood at 0.735.

Turning to C24U G39A, the yeast fitness is 0.875.
